# How the values were obtained:
# Homo sapiens [1] = species: Homo sapiens; test: Selectivity ratio of Ki for human prostanoid DP receptor to Ki for human prostanoid EP4
# Homo sapiens [2] = species: Homo sapiens; test: Selectivity ratio of Ki for human prostanoid EP3 receptor to Ki for human prostanoid EP4
# Homo sapiens [3] = species: Homo sapiens; test: Selectivity ratio of Ki for human prostanoid IP receptor to Ki for human prostanoid EP4
# Homo sapiens [4] = species: Homo sapiens; test: Selectivity ratio of Ki for human prostanoid FP receptor to Ki for human prostanoid EP4
# Homo sapiens [5] = species: Homo sapiens; test: Selectivity ratio of Ki for human prostanoid TP receptor to Ki for human prostanoid EP4
# [6] = molecular target: T1, Prostaglandin E2 receptor EP4 subtype (Homo sapiens, UniProt P35408); test: Displacement of [3H]PGE2 from human prostanoid EP4 receptor expressed in HEK293-EBNA cells after 60 mins by scintillation counting; assay type: cell-based
# T1 sequence (P35408 whole entry): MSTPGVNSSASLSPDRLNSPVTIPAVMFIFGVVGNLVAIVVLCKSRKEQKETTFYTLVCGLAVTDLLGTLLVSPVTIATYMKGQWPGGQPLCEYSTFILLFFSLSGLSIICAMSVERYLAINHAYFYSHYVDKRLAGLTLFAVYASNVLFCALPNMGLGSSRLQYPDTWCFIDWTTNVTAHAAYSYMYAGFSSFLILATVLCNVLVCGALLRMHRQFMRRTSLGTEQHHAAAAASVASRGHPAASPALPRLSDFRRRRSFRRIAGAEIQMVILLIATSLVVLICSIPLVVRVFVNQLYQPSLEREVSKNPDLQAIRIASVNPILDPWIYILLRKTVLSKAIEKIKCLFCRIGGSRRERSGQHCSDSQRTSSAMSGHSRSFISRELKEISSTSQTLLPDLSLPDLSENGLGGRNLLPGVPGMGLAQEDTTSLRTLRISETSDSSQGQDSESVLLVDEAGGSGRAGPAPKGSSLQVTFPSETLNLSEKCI
# [7] = molecular target: T1, Prostaglandin E2 receptor EP4 subtype; test: Antagonist activity at human prostanoid EP4 receptor expressed in HEK293 cells assessed as inhibition of PGE2-induced cAMP accumulation by scintillation proximity assay; assay type: functional, cell-based
# Method in brief: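 HEK293 cells expressing EP4 receptors. Antagonism is read as inhibition of PGE2-evoked rise in intracellular cAMP, reported as IC50. Agonism is read as cAMP elevation in the same cells without PGE2, reported as EC50.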
# Homo sapiens [8] = species: Homo sapiens; test: Selectivity ratio of Ki for human prostanoid EP1 receptor to Ki for human prostanoid EP4
# Homo sapiens [9] = species: Homo sapiens; test: Selectivity ratio of Ki for human prostanoid EP2 receptor to Ki for human prostanoid EP4
# [10] = Bioavailability in rat at 20 mg/kg, po and 5 mg/kg, iv; assay type: ADME, organism-based; conditions: in vivo
# Method in brief: (§1)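 Rat pharmacokinetics with potassium salts, given 20 mg/kg orally in 0.5% methocel and 5 mg/kg intravenously in 60% PEG 200. Half-life, oral bioavailability and clearance derived from these dosings.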
# [11] = Half life in rat at 20 mg/kg, po and 5 mg/kg, iv; assay type: ADME, organism-based; conditions: in vivo; method in brief: as §1
# [12] = Clearance in rat at 20 mg/kg, po and 5 mg/kg, iv; assay type: ADME, organism-based; conditions: in vivo; method in brief: as §1
# [13] = molecular target: T1, Prostaglandin E2 receptor EP4 subtype; test: Agonist activity at human prostanoid EP4 receptor expressed in HEK293 cells assessed as cAMP accumulation by scintillation proximity assay
SMILES,Ratio Ki (Homo sapiens [1]),Ratio Ki (Homo sapiens [2]),Ratio Ki (Homo sapiens [3]),Ratio Ki (Homo sapiens [4]),Ratio Ki (Homo sapiens [5]),Ki [6] [nM],IC50 [7] [nM],Ratio Ki (Homo sapiens [8]),Ratio Ki (Homo sapiens [9]),bioavailability [10] [%],half-life [11] [min],clearance [12] [mL/min/kg],EC50 [13] [nM]
C[C@H](NC(=O)c1cccc2c1N(Cc1ccc(C#N)cc1)CC2)c1ccc(C(=O)O)cc1,916,> 1000,> 1000,> 1000,> 1000,3.1,7.3,> 1000,603,–,–,–,–
C[C@H](NC(=O)c1cc(F)cc2c1N(Cc1ccc(C(F)(F)F)cc1)CC2)c1ccc(C(=O)O)cc1,> 1000,> 1000,> 1000,> 1000,> 1000,0.37,2.1,> 1000,> 1000,–,–,–,–
C[C@H](NC(=O)c1cccc2c1N(Cc1ccc(F)cc1)CC2)c1ccc(C(=O)O)cc1,907,> 1000,> 1000,> 1000,> 1000,1.8,6.2,> 1000,488,–,–,–,–
C[C@H](NC(=O)c1cccc2c1N(Cc1ccc(C(C)(C)C)cc1)CC2)c1ccc(C(=O)O)cc1,> 281,> 1000,> 1000,> 1000,> 1000,14,114,> 1000,> 692,–,–,–,–
C[C@H](NC(=O)c1cccc2c1N(Cc1cccnc1)CC2)c1ccc(C(=O)O)cc1,> 50,> 1000,> 1000,> 1000,> 1000,76,258,> 1000,> 127,–,–,–,–
C[C@H](NC(=O)c1cccc2c1N(Cc1ccc(-c3ccccc3)cc1)CC2)c1ccc(C(=O)O)cc1,57,> 1000,> 1000,> 1000,> 1000,0.28,1.3,> 1000,139,–,–,–,–
C[C@H](NC(=O)c1cc(Cl)cc2c1N(Cc1ccc(C(F)(F)F)cc1)CC2)c1ccc(C(=O)O)cc1,670,> 1000,> 1000,> 1000,> 1000,0.4,2.2,> 1000,647,–,–,–,–
C[C@H](NC(=O)c1cc(C(F)(F)F)cc2c1N(Cc1ccc(C(F)(F)F)cc1)CC2)c1ccc(C(=O)O)cc1,504,> 1000,> 1000,> 1000,> 1000,0.66,3,> 1000,153,–,–,–,–
C[C@H](NC(=O)c1cccc2c1N(Cc1ccc(C(F)(F)F)cc1)CC2)c1ccc(-c2nnn[nH]2)cc1,–,–,–,–,–,1,3.5,–,–,54,156,28,–
Cc1ccc(CN2CCc3cccc(C(=O)N[C@@H](C)c4ccc(C(=O)O)cc4)c32)cc1,> 1000,> 1000,> 1000,> 1000,> 1000,0.78,5.8,> 1000,> 1000,–,–,–,–
C[C@H](NC(=O)c1cccc2c1N(Cc1ccc(Cl)cc1)CC2)c1ccc(C(=O)O)cc1,> 1000,> 1000,> 1000,> 1000,> 1000,0.44,0.92,> 1000,> 1000,102,282,9,–
C[C@H](NC(=O)c1cccc2c1N(Cc1ccc(Cl)cc1Br)CC2)c1ccc(C(=O)O)cc1,114,> 1000,> 1000,> 1000,> 1000,2.3,8.3,> 1000,> 1000,–,–,–,–
C[C@H](NC(=O)c1cccc2c1N(Cc1ccc(OC(F)(F)F)cc1)CC2)c1ccc(C(=O)O)cc1,880,> 1000,> 1000,> 1000,> 1000,1.5,2.8,> 1000,687,–,–,–,–
C[C@H](NC(=O)c1cccc2ccn(Cc3cccc(Cl)c3)c12)c1ccc(C(=O)O)cc1,16,> 1000,> 1000,> 1000,> 1000,–,6,> 1000,> 1000,–,–,–,–
C[C@H](NC(=O)c1cccc2c1N(Cc1cccc(C(N)=O)c1)CC2)c1ccc(C(=O)O)cc1,461,> 1000,> 1000,> 1000,> 1000,30,72,> 1000,582,–,–,–,–
C[C@H](NC(=O)c1cccc2c1N(Cc1ccc(C(N)=O)cc1)CC2)c1ccc(C(=O)O)cc1,> 1000,> 1000,> 1000,> 1000,> 1000,30,73,> 1000,> 1000,–,–,–,–
C[C@H](NC(=O)c1cccc2c1N(Cc1ccc(Cl)c(Cl)c1)CC2)c1ccc(C(=O)O)cc1,241,> 1000,> 1000,> 1000,> 1000,0.34,1.1,> 1000,338,73,288,12,–
C[C@H](NC(=O)c1cccc2c1N(Cc1ccc(C(=O)O)cc1)CC2)c1ccc(C(=O)O)cc1,> 73,> 1000,> 1000,> 1000,> 1000,54,–,> 1000,> 179,–,–,–,–
C[C@H](NC(=O)c1cccc2c1N(Cc1ccc(C(F)(F)F)cc1Br)CC2)c1ccc(C(=O)O)cc1,88,> 1000,> 1000,> 1000,> 1000,6.7,4.7,> 1000,795,–,–,–,–
C[C@H](NC(=O)c1cccc2c1N(Cc1cc(Br)cc(Br)c1)CC2)c1ccc(C(=O)O)cc1,209,> 1000,> 1000,> 1000,> 1000,0.33,> 10000,> 1000,151,–,–,–,0.36
C[C@H](NC(=O)c1cccc2c1N(Cc1ccc(C(F)(F)F)cc1)CC2)c1ccc(-c2nn[nH]n2)cc1,> 1000,> 1000,> 1000,> 1000,> 1000,–,–,> 1000,> 1000,–,–,–,–
C[C@H](NC(=O)c1cccc2c1N(Cc1cccc(C#N)c1)CC2)c1ccc(C(=O)O)cc1,> 1000,> 1000,> 1000,> 1000,> 1000,7.5,212,> 1000,582,–,–,–,–
